Data as given in ChEMBL document CHEMBL1141347, “Heptaketides from Corynespora sp. inhabiting the cavern beard lichen, Usnea cavernosa: first report of metabolites of an endolichenic fungus” (J Nat Prod, 2007).
The source made the active and inactive calls. The calls are words filed in the database; no cut-off is given here.

Columns and labels:
[1] = system: MDA-MB-231; assay: Effect on cell viability of human MDA-MB-231 cells at 5 uM by flow cytometry; assay type: functional, cell-based
How it was run: (§1)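 Cells harvested straight from wound-healing assays by trypsinisation, washed twice with PBS, stained with ViaCount Flex reagent and run on a Guava EasyCyte flow cytometer, with EasyFit analysis separating viable cells from dead cells and debris. DMSO background control, 70% methanol death control, LY294002 control.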

[2] = system: MDA-MB-231; assay: Effect on cell viability of human MDA-MB-231 cells at 5 uM by microscopy based assay; assay type: functional
How it was run: (§2)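 Cells exposed during wound-healing assay, then stained with a live/dead kit. Live cells fluoresce green from esterase conversion of calcein AM to calcein; ethidium homodimer 1 enters membrane-damaged cells, giving red fluorescence on nucleic acid binding. Imaged by microscopy. Controls: DMSO (background), LY294002 7.5 µM, 0.1% saponin for 10 min (death).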

[3] = system: PC-3M; assay: Effect on cell viability of human PC3M cells at 5 uM by flow cytometry; assay type: functional, cell-based; how it was run: as §1
[4] = system: PC-3M; assay: Effect on cell viability of human PC3M cells at 5 uM by microscopy based assay; assay type: functional; how it was run: as §2
[5] = Antiproliferative activity against human PC3M cells after 40 hrs by MTT assay; assay type: functional, cell-based; settings: PC-3M
[6] = system: PC-3M; assay: Inhibition of human PC3M cell migration at 5 uM by wound-healing assay; assay type: functional, cell-based
[7] = system: MDA-MB-231; assay: Inhibition of human MDA-MB-231 cell migration at 5 uM by wound-healing assay; assay type: functional, cell-based
[8] = system: MDA-MB-231; assay: Inhibition of human MDA-MB-231 cell migration by wound-healing assay; assay type: functional, cell-based
[9] = system: PC-3M; assay: Inhibition of human PC3M cell migration by wound-healing assay; assay type: functional, cell-based
[10] = system: PC-3M; assay: Inhibition of human PC3M cell migration at 10 uM by wound-healing assay; assay type: functional, cell-based
How it was run: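 PC-3M scratch wound-healing migration assay with compound at 10 µM over 40 h. DMSO negative and LY294002 positive controls.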

For `COc1cc(OC)c2c(c1)C(=O)C1=C(COC(C)=C1)C2=O` [DEHYDROHERBARIN], the Activity [1] was “inactive”, the Activity [2] was “inactive” and the Activity [3] was “inactive”. The Activity [4] was “inactive”, the IC25 [5] was 2200 nM and the IC50 [5] was 3500 nM. The Activity [6] was “Active” and the Activity [7] was “Active”.
For `COc1cc(OC)c2c(O)c3c(c(OC(C)=O)c2c1)C[C@](C)(O)OC3`, the Activity [8] was “inactive” and the Activity [9] was “inactive”.
With `COc1cc(OC)c2c(O)c3c(c(OC(C)=O)c2c1)C=C(C)OC3` the Activity [8] was “inactive” and the Activity [9] was “inactive”.
For `COc1cc(OC)c2c(c1)C(=O)C1=C(C2=O)C(O)OC(C)=C1` (configuration not stated), the Activity [8] was “inactive” and the Activity [9] was “inactive”.
For `COc1cc(OC)c2c(c1)C(=O)C1=C(CO[C@@](C)(O)C1)C2=O`, the Activity [10] was “Active”.
For `COc1cc(OC)c2c(OC(C)=O)c3c(c(OC(C)=O)c2c1)C=C(C)OC3`, the Activity [8] was “inactive” and the Activity [9] was “inactive”.
